Converted amounts (≈) assume the structure as drawn.
What was measured:
Assay type in all cases: functional
Staphylococcus aureus [1] = assay: Antibacterial activity against methicillin-resistant Staphylococcus aureus
Method in brief: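 Agar dilution MIC on Mueller–Hinton agar, run per the NCCLS procedure. Test organisms were clinical isolates collected from Seoul hospitals between 1997 and 1999 and stored at -70 °C until use.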

Bacillus subtilis = assay: Antibacterial activity against Bacillus subtilis ATCC 6633
Method in brief: (§1)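 MIC by agar dilution on Mueller–Hinton agar, following the NCCLS procedure.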

Bacillus cereus = assay: Antibacterial activity against Bacillus cereus ATCC 27348; method in brief: as §1
Staphylococcus aureus [2] = assay: Antibacterial activity against Staphylococcus aureus ATCC 25923; method in brief: as §1
Staphylococcus aureus [3] = assay: Antibacterial activity against Staphylococcus aureus ATCC 6538P; method in brief: as §1
[4] = test system: Staphylococcus epidermidis; assay: Antibacterial activity against Staphylococcus epidermidis ATCC 12228; method in brief: as §1
Klebsiella pneumoniae = assay: Antibacterial activity against Klebsiella pneumoniae ATCC 10031; method in brief: as §1
Staphylococcus aureus [5] = assay: Antibacterial activity against Staphylococcus aureus; method in brief: as §1
Micrococcus luteus [6] = assay: Antibacterial activity against Micrococcus luteus ATCC 9341; method in brief: as §1
Staphylococcus aureus [7] = assay: Antibacterial activity against Staphylococcus aureus ATCC 29213; method in brief: as §1
Micrococcus luteus [8] = assay: Antibacterial activity against Micrococcus luteus ATCC 10240; method in brief: as §1

| SMILES | MIC50 (Staphylococcus aureus [1]) | MIC90 (Staphylococcus aureus [1]) | also measured |
| --- | --- | --- | --- |
| CCCCCCc1ccc2c3c1C(=O)C(=O)C(C)=C3OC=C2C | 8 µg/mL (≈ 25.8 µM) | 16 µg/mL (≈ 51.5 µM) |  |
| CCC1=C2OC=C(C)c3ccc(C)c(c32)C(=O)C1=O | 16 µg/mL (≈ 62.9 µM) | > 32 µg/mL |  |
| CC1=COC2=C(C)C(=O)C(=O)c3cccc1c32 | 8 µg/mL (≈ 35.4 µM) | 8 µg/mL (≈ 35.4 µM) |  |
| CCCCc1ccc2c3c1C(=O)C(=O)C(C)=C3OC=C2C | 0.5 µg/mL (≈ 1.77 µM) | 0.5 µg/mL (≈ 1.77 µM) | MIC (Bacillus subtilis): 0.5 µg/mL (≈ 1.77 µM); MIC (Bacillus cereus): 1 µg/mL (≈ 3.54 µM); MIC (Staphylococcus aureus [2]): 0.25 µg/mL (≈ 0.885 µM); MIC (Staphylococcus aureus [3]): 0.25 µg/mL (≈ 0.885 µM); MIC [4]: 0.25 µg/mL (≈ 0.885 µM); MIC (Klebsiella pneumoniae): 2 µg/mL (≈ 7.08 µM); MIC (Staphylococcus aureus [5]; Smith): 0.25 µg/mL (≈ 0.885 µM); MIC (Staphylococcus aureus [5]; TMS 33): 0.5 µg/mL (≈ 1.77 µM); MIC (Staphylococcus aureus [5]; TMS 64): 0.25 µg/mL (≈ 0.885 µM); MIC (Staphylococcus aureus [5]; TMS 417): 0.25 µg/mL (≈ 0.885 µM); MIC (Micrococcus luteus [6]): 0.25 µg/mL (≈ 0.885 µM); MIC (Staphylococcus aureus [7]): 0.25 µg/mL (≈ 0.885 µM); MIC (Micrococcus luteus [8]): 0.25 µg/mL (≈ 0.885 µM) |
| CC1=COC2=C(C)C(=O)C(=O)c3c(CCC(C)C)ccc1c32 | 8 µg/mL (≈ 27 µM) | 16 µg/mL (≈ 54 µM) |  |
| COC(=O)C1=C2OC=C(C)c3ccc(C)c(c32)C(=O)C1=O | 16 µg/mL (≈ 56.3 µM) | 32 µg/mL (≈ 113 µM) |  |
| CCCc1ccc2c3c1C(=O)C(=O)C(C)=C3OC=C2C | 1 µg/mL (≈ 3.73 µM) | 4 µg/mL (≈ 14.9 µM) |  |
| CC1=COC2=C(C)C(=O)C(=O)c3c(C)ccc1c32 [MANSONONE F] | 2 µg/mL (≈ 8.32 µM) | 4 µg/mL (≈ 16.6 µM) | MIC (Bacillus subtilis): 2 µg/mL (≈ 8.32 µM); MIC (Bacillus cereus): 4 µg/mL (≈ 16.6 µM); MIC (Staphylococcus aureus [2]): 1 µg/mL (≈ 4.16 µM); MIC (Staphylococcus aureus [3]): 4 µg/mL (≈ 16.6 µM); MIC [4]: 0.5 µg/mL (≈ 2.08 µM); MIC (Klebsiella pneumoniae): 8 µg/mL (≈ 33.3 µM); MIC (Staphylococcus aureus [5]; Smith): 4 µg/mL (≈ 16.6 µM); MIC (Staphylococcus aureus [5]; TMS 33): 8 µg/mL (≈ 33.3 µM); MIC (Staphylococcus aureus [5]; TMS 64): 8 µg/mL (≈ 33.3 µM); MIC (Staphylococcus aureus [5]; TMS 417): 4 µg/mL (≈ 16.6 µM); MIC (Micrococcus luteus [6]): 1 µg/mL (≈ 4.16 µM); MIC (Staphylococcus aureus [7]): 4 µg/mL (≈ 16.6 µM); MIC (Micrococcus luteus [8]): 1 µg/mL (≈ 4.16 µM) |
| CCc1ccc2c3c1C(=O)C(=O)C(C)=C3OC=C2C | 8 µg/mL (≈ 31.5 µM) | 16 µg/mL (≈ 62.9 µM) |  |
| CC1=COC2=C(Br)C(=O)C(=O)c3c(C)ccc1c32 | 8 µg/mL (≈ 26.2 µM) | 16 µg/mL (≈ 52.4 µM) |  |
| COC(=O)c1ccc2c3c1C(=O)C(=O)C(C)=C3OC=C2C | 16 µg/mL (≈ 56.3 µM) | 16 µg/mL (≈ 56.3 µM) |  |
| CC1=COC2=CC(=O)C(=O)c3c(C)ccc1c32 | 8 µg/mL (≈ 35.4 µM) | 16 µg/mL (≈ 70.7 µM) |  |
| CC1=COC2=C(CBr)C(=O)C(=O)c3c(C)ccc1c32 | 16 µg/mL (≈ 50.1 µM) | 16 µg/mL (≈ 50.1 µM) |  |
| CCCC1=C2OC=C(C)c3ccc(C)c(c32)C(=O)C1=O | 4 µg/mL (≈ 14.9 µM) | 8 µg/mL (≈ 29.8 µM) |  |
| COc1ccc2c3c1C(=O)C(=O)C(C)=C3OC=C2C | 8 µg/mL (≈ 31.2 µM) | 8 µg/mL (≈ 31.2 µM) |  |
| CCCCCc1ccc2c3c1C(=O)C(=O)C(C)=C3OC=C2C | 4 µg/mL (≈ 13.5 µM) | 8 µg/mL (≈ 27 µM) |  |
| CC1=COC2=C(C)C(=O)C(=O)c3c(C(C)C)ccc1c32 | 4 µg/mL (≈ 14.9 µM) | 16 µg/mL (≈ 59.6 µM) |  |
| CC(=O)C1=C2OC=C(C)c3ccc(C)c(c32)C(=O)C1=O | 16 µg/mL (≈ 59.6 µM) | 32 µg/mL (≈ 119 µM) |  |
| CN[C@H](CC(C)C)C(=O)N[C@H]1C(=O)N[C@@H](CC(N)=O)C(=O)N[C@H]2C(=O)N[C@H]3C(=O)N[C@H](C(=O)N[C@H](C(=O)O)c4cc(O)cc(O)c4-c4cc3ccc4O)[C@H](O)c3ccc(c(Cl)c3)Oc3cc2cc(c3O[C@@H]2O[C@H](CO)[C@@H](O)[C@H](O)[C@H]2O[C@H]2C[C@](C)(N)[C@H](O)[C@H](C)O2)Oc2ccc(cc2Cl)[C@H]1O [VANCOMYCIN] | 2 µg/mL (≈ 1.38 µM) | 2 µg/mL (≈ 1.38 µM) | MIC (Bacillus subtilis): 0.5 µg/mL (≈ 0.345 µM); MIC (Bacillus cereus): 4 µg/mL (≈ 2.76 µM); MIC (Staphylococcus aureus [2]): 8 µg/mL (≈ 5.52 µM); MIC [4]: 8 µg/mL (≈ 5.52 µM); MIC (Klebsiella pneumoniae): > 32 µg/mL; MIC (Micrococcus luteus [6]): 8 µg/mL (≈ 5.52 µM); MIC (Micrococcus luteus [8]): 4 µg/mL (≈ 2.76 µM) |
| CC1=COC2=CC(=O)C(=O)c3cccc1c32 | > 32 µg/mL | > 32 µg/mL |  |
